Source: PubChem BioAssay AID504588 (Broad Institute, 2011)

Tested on: U2OS HRE-luciferase reporter, luminescence
Assay: hypoxia response element transcription activators – U2OS cells, luminescence, dry powder, set 10, dose response (AID 504588)
Procedure, shortened: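 Assay system: human U2OS osteosarcoma cells stably expressing 3×HRE-driven luciferase reporter. Input: 6,000 cells per well. Schedule: 24 h compound exposure at 37 °C, 5% CO2, 21% O2. Measured by: Steady-Glo luminescence. Compound dosing: 3-fold dilution series.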

SMILES	AC40
c1ccc(CCNc2nc(-c3ccccn3)nnc2-c2ccccc2)cc1	2520 nM
c1ccc(-c2ccc(CNc3nc(-c4ccccn4)nnc3-c3ccccc3)cc2)cc1	360 nM
CC(C)(C)c1ccc(CNc2nc(-c3ccccn3)nnc2-c2ccccc2)cc1	447 nM
c1ccc(-c2cccc(CNc3nc(-c4ccccn4)nnc3-c3ccccc3)c2)cc1	721 nM
Clc1cccc(CNc2nc(-c3ccccn3)nnc2-c2ccccc2)c1	1310 nM
CC(C)(C)CCNc1nc(-c2ccccn2)nnc1-c1ccccc1	940 nM
